The source of these data is ChEMBL document CHEMBL4033754, “Antiobesity Effect of a Short-Length Peptide YY Analogue after Continuous Administration in Mice” (ACS Med Chem Lett, 2017).

The source made the active and inactive calls. The rule behind the calls is not given here. Where a SMILES comes first, the peptide text is derived from it. [ ]: non-standard residue; d: D form. The star is where a group is joined. ξ: configuration not given here. ξCha = NC(CC1CCCCC1)C(=O)O; Aib = CC(C)(N)C(=O)O; Bz = O=C(c1ccccc1)*

The nature of data set [1]: Mean residence time in C57BL/6J mouse at 1 mg/kg, iv after 24 hrs by LC-MS/MS analysis. Format: ADME, organism-based. As to conditions: in vivo. The essentials: (§1)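 Single 1 mg/kg dose, intravenous or subcutaneous, to C57BL/6J mice. Blood sampled at 5, 10, 15, 30 min and 1, 3, 6, 8, 24 h post-dose. Plasma peptide quantified by LC/MS/MS. Parameters derived from the mean (n = 3) plasma concentration–time profile.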

Data set [2] has as its system Mus musculus. The experiment in a line: Mean absorption time in C57BL/6J mouse at 1 mg/kg through subcutaneous administration after 24 hrs by LC-MS/MS analysis. Format: ADME, organism-based. The note with it: in vivo, sc. The essentials: as §1
The nature of data set [3]: Plasma concentration in C57BL/6J mouse at 1 mg/kg, iv after 5 mins by LC-MS/MS analysis. Format: ADME, organism-based. In short, it runs like this: as §1
The test system of data set [4] is Mus musculus. The experiment in a line: AUC (0 to 24 hrs) in C57BL/6J mouse at 1 mg/kg, iv by LC-MS/MS analysis. Format: ADME, organism-based. Details: dose 1 mg/kg, time < 24 hr, route intravenous. The note with it: in vivo. In short, it runs like this: as §1
Data set [5] in a line: Volume of distribution at steady state in C57BL/6J mouse at 1 mg/kg, iv after 24 hrs by LC-MS/MS analysis. Format: ADME, organism-based. The note with it: in vivo, read-out: Vdss. The essentials:
as §1

For data set [6], the system named is Mus musculus. The experiment in a line: Total clearance in C57BL/6J mouse at 1 mg/kg, iv after 24 hrs by LC-MS/MS analysis. Format: ADME, organism-based. The note with it: in vivo. In short, it runs like this:
as §1

Data set [7] is described as follows: Cmax in C57BL/6J mouse at 1 mg/kg through subcutaneous administration after 24 hrs by LC-MS/MS analysis. Format: ADME, organism-based. As to conditions: in vivo, sc. Details: dose 1 mg/kg, route subcutaneous. The essentials:
as §1

Data set [8] in a line: Tmax in C57BL/6J mouse at 1 mg/kg through subcutaneous administration after 24 hrs by LC-MS/MS analysis. Format: ADME, organism-based. The note with it: in vivo, sc. In short, it runs like this:
as §1

Data set [9] can be described thus: AUC (0 to 24 hrs) in C57BL/6J mouse at 1 mg/kg through subcutaneous administration after 24 hrs by LC-MS/MS analysis. Format: ADME, organism-based. Details: time < 24 hr, dose 1 mg/kg, route subcutaneous. As to conditions: in vivo, sc. The essentials:
as §1

Data set [10] can be described thus: Mean residence time in C57BL/6J mouse at 1 mg/kg through subcutaneous administration after 24 hrs by LC-MS/MS analysis. Format: ADME, organism-based. The note with it: in vivo, sc. The essentials:
as §1

Data set [11] relates to Mus musculus. The experiment in a line: Antiobesity activity in diet-induced obese C57BL/6J mouse model assessed as reduction in body weight at 1 mg/kg administered via subcutaneous osmotic pumps for 6 to 7 days relative to control. Format: functional. Details: scale not given: the % may be the effect or the level left. The essentials:
(§2)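 Male C57BL/6J DIO mice received peptides at 1 mg/(kg·day) by continuous subcutaneous osmotic pump for 6–7 days (n = 6 per group). Body weight reduction expressed as a percentage versus vehicle.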

Data set [12] concerns Mus musculus. The experiment in a line: Antiobesity activity in diet-induced obese C57BL/6J mouse assessed as reduction in body weight at 1 mg/kg administered via subcutaneous osmotic pumps for 7 days relative to control. Format: functional. Details: scale not given: the % may be the effect or the level left. The essentials:
as §2

For data set [13], the system named is Mus musculus. The experiment in a line: Anorectic activity in lean mouse assessed as inhibition of food intake at 300 nmol/kg through bolus subcutaneous administration relative to control. Format: functional. As to conditions: sc.
Data set [14] deals with Mus musculus. The experiment in a line: Antiobesity activity in lean C57BL/6J mouse assessed as inhibition of food intake at 1 mg/kg administered via subcutaneous osmotic pumps for 3 continuous days relative to control. The note with it: sc.
The test system of data set [15] is Mus musculus. The experiment in a line: Antiobesity activity in lean C57BL/6J mouse assessed as inhibition of food intake at 0.3 mg/kg administered via subcutaneous osmotic pumps for 3 continuous days relative to control. The note with it: sc.
Data set [16] has as its system Mus musculus. The experiment in a line: Antiobesity activity in diet-induced obese C57BL/6J mouse assessed as inhibition of food intake at 1 mg/kg administered via subcutaneous osmotic pumps for 7 days measured on day 4 of dosing. Format: functional, organism-based. In short, it runs like this: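 DIO mice given peptides continuously by subcutaneous osmotic pump for 7 days (n = 6), with body weight and cumulative food intake tracked daily. Statistics versus vehicle by Student's t test or Aspin-Welch test.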

A short description of data set [17]: Bioavailability in C57BL/6J mouse at 1 mg/kg through subcutaneous administration after 24 hrs by LC-MS/MS analysis. Format: ADME, organism-based. The note with it: in vivo, sc. In short, it runs like this: as §1
Data set [18] deals with T1, Neuropeptide Y receptor type 2 (Homo sapiens, UniProt P49146).
T1 sequence (P49146 whole entry): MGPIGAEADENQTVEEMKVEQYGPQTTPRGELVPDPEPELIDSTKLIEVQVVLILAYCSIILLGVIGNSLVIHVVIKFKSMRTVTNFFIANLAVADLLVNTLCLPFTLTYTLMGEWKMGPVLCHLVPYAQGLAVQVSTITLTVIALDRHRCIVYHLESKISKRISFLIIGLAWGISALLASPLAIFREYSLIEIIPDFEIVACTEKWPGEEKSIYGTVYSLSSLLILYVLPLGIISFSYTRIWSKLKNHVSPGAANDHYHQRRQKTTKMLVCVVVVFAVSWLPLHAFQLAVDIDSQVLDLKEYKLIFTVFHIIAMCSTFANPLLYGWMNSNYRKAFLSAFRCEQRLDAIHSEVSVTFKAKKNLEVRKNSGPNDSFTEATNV
The experiment in a line: Displacement of [125I]-PYY from human Y2R expressed in CHO cell membranes after 60 mins by liquid scintillation method. In general terms: Loss of bound radioactivity is the signal in a displacement assay; it reports binding, not function.

Data set [19] concerns the target T1, Neuropeptide Y receptor type 2. The experiment in a line: Agonist activity at human Y2R expressed in CHO cell membranes assessed as [35S]GTPgammaS binding after 120 mins by liquid scintillation method. Format: functional. (In general: Binding of GTPγS marks nucleotide exchange on a G protein.)
In data set [20] the test system is Mus musculus. The experiment in a line: Anorectic activity in lean mouse assessed as inhibition of food intake at 1000 nmol/kg through bolus subcutaneous administration relative to control. As to conditions: sc. Format: functional.

For the molecule `CC(=O)N[C@@H](CO)C(=O)N1C[C@@H](O)C[C@@H]1C(=O)N[C@@H](CCCNC(=N)N)C(=O)N[C@@H](Cc1cnc[nH]1)C(=O)N[C@@H](CC1CCCCC1)C(=O)N[C@@H](CC1CCCCC1)C(=O)N[C@@H](CC(N)=O)C(=O)N[C@@H](CC(C)C)C(=O)NC(C)(C)C(=O)N[C@H](C(=O)N[C@@H](CCCNC(=N)N)C(=O)N[C@@H](CCC(N)=O)C(=O)N[C@@H](CCCNC(=N)N)C(=O)N[C@@H](CC1CCCCC1)C(N)=O)[C@@H](C)O` [listing 1 of 2 here], the MRT – broadly, the average time that molecules of a dose stay in the body – in [1] amounted to 10.8 min; in data set [10], 19.2 min. For the same molecule, the MAT in data set [2] amounted to 0.14 h. The molecule further returned a concentration at 5 min in data set [3] of 0.935 µM. In data set [4], the AUC (in general, concentration integrated over time) came out at 180 nM·h. For the same molecule, in data set [5], the Vd amounted to 0.533 L/kg. This molecule also displayed a CL in [6] of 2.968 L/h/kg. In addition, the highest level in data set [7] (Cmax) was 0.0981 µM. Also, the Tmax (commonly the time at which the peak concentration occurs) in [8] stood at 10.2 min. Also, the AUC(0-t) (as a rule, exposure summed from dosing to a finite time, without extrapolation to infinity) at 24 h in data set [9] amounted to 33.6 nM·h.

Take `CC(=O)N[C@@H](CO)C(=O)N1C[C@@H](O)C[C@@H]1C(=O)N[C@@H](CCCNC(=N)N)C(=O)N[C@@H](Cc1cnc[nH]1)C(=O)N[C@@H](CC1CCCCC1)C(=O)N[C@@H](CC1CCCCC1)C(=O)N[C@@H](CC(N)=O)C(=O)N[C@@H](CC(C)C)C(=O)NC(C)(C)C(=O)N[C@H](C(=O)N[C@@H](CCCNC(=N)N)C(=O)N[C@@H](CCC(N)=O)C(=O)N[C@@H](CCCNC(=N)N)C(=O)N[C@@H](CC1CCCCC1)C(N)=O)[C@@H](C)O` [listing 2 of 2 here]: the Activity in data set [11] was -10.2%; in data set [12], 7.4%. Besides, in data set [13], the inhibition in vivo (usually the percentage by which the read-out fell short of the control) at 0.3 µmol/kg came to 23%. Also, the inhibition in vivo at 1 mg/kg in data set [14] stood at 79%. Besides, in data set [15], the inhibition in vivo at 0.3 mg/kg was 47%.

In the case of `CC(=O)N[C@@H](CO)C(=O)N1C[C@@H](O)C[C@@H]1C(=O)N[C@@H](CCCNC(=N)N)C(=O)N[C@@H](Cc1cnc[nH]1)C(=O)NC(CC1CCCCC1)C(=O)NC(CC1CCCCC1)C(=O)N[C@@H](CC(N)=O)C(=O)N[C@@H](CC(C)C)C(=O)NC(C)(C)C(=O)N[C@H](C(=O)N[C@@H](CCCNC(=N)N)C(=O)N[C@@H](CCC(N)=O)C(=O)N[C@@H](CCCNC(=N)N)C(=O)NC(CC1CCCCC1)C(N)=O)[C@@H](C)O` (stereo partly specified), in data set [16], the inhibition entry is “Active”.

With `CC(C)C[C@H](NC(=O)[C@H](CC(N)=O)NC(=O)C(CC1CCCCC1)NC(=O)C(CC1CCCCC1)NC(=O)[C@H](Cc1cnc[nH]1)NC(=O)[C@H](CCCNC(=N)N)NC(=O)c1ccccc1)C(=O)NC(C)(C)C(=O)N[C@H](C(=O)N[C@@H](CCCNC(=N)N)C(=O)N[C@@H](CCC(N)=O)C(=O)N[C@@H](CCCNC(=N)N)C(=O)NC(CC1CCCCC1)C(N)=O)[C@@H](C)O` (stereo partly specified) (Bz-RH[ξCha][ξCha]NL[Aib]TRQR[ξCha]-NH2), the MRT came out at 27 min in data set [1] and 190 min in [10]. Also, the bioavailability (usually the share of a dose that reaches the circulation, judged against a reference dose that is usually intravenous) in [17] worked out at 5.9%. Besides, the MAT in [2] is 2.72 h. In addition, the IC50 (as a rule, the concentration that inhibits the measured activity by half) in data set [18] worked out at 7.4 nM. Besides, in data set [19], the EC50 (in general, the concentration that produces a half-maximal response) amounted to 2 nM. In addition, in data set [11], the Activity is 0.4%. For the same molecule, in data set [3], the concentration at 5 min was 7.55 µM. The molecule further gave an AUC in data set [4] of 3560 nM·h. Also, the Vd in data set [5] came to 0.073 L/kg. In data set [6], this molecule displayed a CL of 0.162 L/h/kg. In addition, the highest level in data set [7] (Cmax) was 0.0756 µM. Further, the Tmax in data set [8] is 15 min. Further, in [9], the AUC(0-t) at 24 h was 209 nM·h. The inhibition in vivo at 1 µmol/kg in data set [20] was 20%.
